Measurements reported in paper PMC2780016 (Journal of medicinal chemistry, 2009).
“Also recorded” adds a separate entry of the source.

What was measured:
Format in all cases: biochemical
[1] = target: T1, human liver CE, hCE1 (CES1) (Homo sapiens, UniProt P23141); test: Inhibition of hCE1 hydrolysis of 3; conditions: for Ki: read-out: hCE1 Ki ± SE, substrate 3 (o-nitrophenyl acetate); for inhibition of hCE1 (in words): substrate 3
T1 sequence (P23141 18-567): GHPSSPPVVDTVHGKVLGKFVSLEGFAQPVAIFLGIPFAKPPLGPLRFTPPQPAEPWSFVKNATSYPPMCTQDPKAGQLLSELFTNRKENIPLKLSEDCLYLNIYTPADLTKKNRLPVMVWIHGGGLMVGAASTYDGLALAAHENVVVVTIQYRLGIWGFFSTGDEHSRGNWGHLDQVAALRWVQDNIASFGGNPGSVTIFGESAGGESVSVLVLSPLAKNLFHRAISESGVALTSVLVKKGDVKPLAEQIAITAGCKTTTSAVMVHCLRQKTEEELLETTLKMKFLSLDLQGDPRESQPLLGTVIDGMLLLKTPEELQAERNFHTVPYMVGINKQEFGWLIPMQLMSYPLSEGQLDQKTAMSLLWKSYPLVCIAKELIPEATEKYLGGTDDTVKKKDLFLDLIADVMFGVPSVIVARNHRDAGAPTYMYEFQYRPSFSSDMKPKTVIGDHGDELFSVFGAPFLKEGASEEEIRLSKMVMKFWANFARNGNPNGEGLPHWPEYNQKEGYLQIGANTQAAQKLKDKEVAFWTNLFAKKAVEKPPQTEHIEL

[2] = target: T2, human intestinal CE (hiCE, CES2) (Homo sapiens, UniProt O00748)
T2 sequence (O00748 27-559): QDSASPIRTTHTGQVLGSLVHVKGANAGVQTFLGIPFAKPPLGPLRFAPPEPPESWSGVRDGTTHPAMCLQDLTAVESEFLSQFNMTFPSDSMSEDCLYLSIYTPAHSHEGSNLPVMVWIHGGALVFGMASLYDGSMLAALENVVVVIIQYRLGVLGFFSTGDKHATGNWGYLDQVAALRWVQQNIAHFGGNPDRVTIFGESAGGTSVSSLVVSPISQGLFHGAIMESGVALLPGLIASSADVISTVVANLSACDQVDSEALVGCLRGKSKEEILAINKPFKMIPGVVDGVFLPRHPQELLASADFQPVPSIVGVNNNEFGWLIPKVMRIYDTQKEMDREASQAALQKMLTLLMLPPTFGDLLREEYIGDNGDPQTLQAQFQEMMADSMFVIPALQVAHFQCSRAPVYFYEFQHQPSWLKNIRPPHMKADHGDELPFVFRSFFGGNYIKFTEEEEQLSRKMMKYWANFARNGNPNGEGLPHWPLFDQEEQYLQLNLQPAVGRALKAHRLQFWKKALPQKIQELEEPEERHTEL

hiCE = target: T3, hiCE (Homo sapiens, UniProt O00748); test: Inhibition of the metabolism of heroin and cocaine; conditions: data not shown; Hatfield et al, manuscript in preparation
T3 sequence (O00748 27-559): T2 sequence (O00748 27-559)

hAChE = hAChE (Homo sapiens, UniProt P22303); test: Inhibition of acetylcholinesterase, acetylthiocholine substrate; conditions: data not shown
Summary of the method: (§1)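 Purified human AChE and BChE were obtained commercially. Test compounds were dissolved in DMSO (stock typically 10mM) immediately before analysis. Inhibition was measured by the previously reported method, with acetylthiocholine as substrate for hAChE and butyrylthiocholine for hBChE.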

hBChE = hBChE (Homo sapiens, UniProt P06276); test: Inhibition of butyrylcholinesterase, butyrylthiocholine substrate; conditions: data not shown
Summary of the method: as §1

hBChE, sequence (P06276 29-602): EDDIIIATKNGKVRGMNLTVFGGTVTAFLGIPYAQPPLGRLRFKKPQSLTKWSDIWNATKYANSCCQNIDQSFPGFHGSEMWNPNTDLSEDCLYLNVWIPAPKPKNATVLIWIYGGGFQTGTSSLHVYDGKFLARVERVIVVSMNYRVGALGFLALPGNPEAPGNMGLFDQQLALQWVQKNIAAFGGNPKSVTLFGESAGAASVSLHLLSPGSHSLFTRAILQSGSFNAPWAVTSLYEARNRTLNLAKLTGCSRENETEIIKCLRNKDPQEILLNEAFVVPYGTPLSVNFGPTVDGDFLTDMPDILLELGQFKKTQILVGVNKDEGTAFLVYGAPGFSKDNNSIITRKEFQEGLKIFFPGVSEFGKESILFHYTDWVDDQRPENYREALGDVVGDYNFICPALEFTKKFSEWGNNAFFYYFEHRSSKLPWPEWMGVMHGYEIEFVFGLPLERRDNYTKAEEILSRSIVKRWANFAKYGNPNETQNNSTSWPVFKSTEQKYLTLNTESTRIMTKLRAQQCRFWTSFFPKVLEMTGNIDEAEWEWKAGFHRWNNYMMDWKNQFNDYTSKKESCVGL
hAChE, sequence (P22303 32-614): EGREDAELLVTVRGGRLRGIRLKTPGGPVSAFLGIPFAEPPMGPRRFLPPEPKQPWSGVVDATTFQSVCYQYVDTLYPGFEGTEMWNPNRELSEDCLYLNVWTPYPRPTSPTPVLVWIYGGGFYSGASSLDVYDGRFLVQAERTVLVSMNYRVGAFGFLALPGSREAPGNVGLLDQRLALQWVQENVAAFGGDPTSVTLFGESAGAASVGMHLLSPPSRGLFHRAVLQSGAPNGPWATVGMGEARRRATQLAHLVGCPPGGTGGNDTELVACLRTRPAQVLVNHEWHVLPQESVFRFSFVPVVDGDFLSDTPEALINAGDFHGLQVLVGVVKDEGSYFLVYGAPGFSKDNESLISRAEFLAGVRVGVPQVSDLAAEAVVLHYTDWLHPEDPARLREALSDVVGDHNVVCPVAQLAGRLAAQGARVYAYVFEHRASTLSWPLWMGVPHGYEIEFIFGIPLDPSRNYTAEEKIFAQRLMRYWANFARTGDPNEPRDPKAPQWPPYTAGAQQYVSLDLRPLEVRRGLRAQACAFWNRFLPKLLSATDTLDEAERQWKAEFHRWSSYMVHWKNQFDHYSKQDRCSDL

| Molecule | inhibition of hCE1 (in words) [1] | inhibition of hiCE (in words) ([2]; substrate 3) | inhibition of hAChE (in words) (hAChE) | inhibition of hBChE (in words) (hBChE) | other results |
| --- | --- | --- | --- | --- | --- |
| 4,6-dimethyl-N1,N3- diphenylbenzene-1,3- disulfonamide [compound 4] | – | – | – | – | Ki [1]: > 100 µM |
| O=S(=O)(Nc1ccc(NS(=O)(=O)c2ccc(Cl)cc2)cc1)c1ccc(Cl)cc1 [compound 11, N,N'-(1,4-phenylene)bis(4-chlorobenzenesulfonamide)] | weak activity | – | – | – | fold more potent against hiCE than hCE1 ([2]; ratio of Ki values hCE1 vs hiCE, substrate 3): over 250 fold |
| O=S(=O)(Nc1ccc(NS(=O)(=O)c2cccc(Br)c2)cc1)c1cccc(Br)c1 [compound 18, N,N'-(1,4-phenylene)bis(3-bromobenzenesulfonamide)] | – | – | – | – | inhibition of the metabolism of heroin and cocaine (in words) (hiCE): can also inhibit the metabolism of heroin and cocaine |
| O=S(=O)(Nc1ccc(NS(=O)(=O)c2cc(Cl)c(Cl)cc2Cl)cc1)c1cc(Cl)c(Cl)cc1Cl [compound 28, N,N'-(1,4-phenylene)bis(2,4,5-trichlorobenzenesulfonamide)] | inactive | did not inhibit the enzyme; also recorded: loss of biological activity; also recorded: do not inhibit hiCE; also recorded: inactive | inactive | inactive | – |
| O=C(O)c1ccc(S(=O)(=O)Nc2ccc(NS(=O)(=O)c3ccc(F)cc3)cc2)cc1 [compound 39, 4-(N-(4-(4-fluorophenylsulfonamido)phenyl)sulfamoyl) benzoic acid] | inactive | did not inhibit the enzyme; also recorded: do not inhibit hiCE; also recorded: inactive | inactive | inactive | – |
| CNC(=O)c1ccc(S(=O)(=O)Nc2ccc(NS(=O)(=O)c3ccc(F)cc3)cc2)cc1 [compound 41, 4-(N-(4-(4-fluorophenylsulfonamido)phenyl)sulfamoyl)-N-methyl benzamide] | inactive | did not inhibit the enzyme; also recorded: do not inhibit hiCE; also recorded: inactive | inactive | inactive | – |
| O=S(=O)(Nc1c(F)c(F)c(NS(=O)(=O)c2ccc(Br)cc2)c(F)c1F)c1ccc(Br)cc1 [compound 54, N,N'-(2,3,5,6-tetrafluoro-1,4-phenylene) bis(4-bromobenzenesulfonamide)] | – | – | – | – | inhibition of the metabolism of heroin and cocaine (in words) (hiCE): can also inhibit the metabolism of heroin and cocaine |
| O=S(=O)(Nc1ccc2c(c1)Cc1cc(NS(=O)(=O)c3ccccc3)ccc1-2)c1ccccc1 [compound 56] | – | – | – | – | fold more potent at inhibiting hiCE than compound 8 ([2]; comparison of inhibition constants of 8 and 56): ~11 fold |
| N,N'-(1,4-phenylene)bis(4-fluoro-2-methyl benzene sulfonamide) [compound 36] | – | – | – | – | Ki ([2]; read-out: hiCE Ki ± SE, substrate 3 (o-nitrophenyl acetate)): 0.273 ± 0.033 µM; Ki [1]: > 100 µM |
